INS promoter act: TRM-6 insulin promoter activation; TRM-6 cells (human fetal islet line), insulin promoter eGFP reporter, imaging; plate-scaled: unstimulated 0, stimulated control 100; activation, % at 2 µM; actives 0.81% (n = 130,000); AID 1296;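 active = activation at 2 µM above a set limit, confirmed on inspection of the cell images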;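 also: share of cells whose green reporter signal exceeds an intensity cutoff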
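Assay system: TRM-6 human fetal islet cells, insulin promoter–eGFP reporter; Also added: 0.75 µM tamoxifen as reporter inducer; Schedule: 15 h tamoxifen pre-treatment, 48 h compound treatment at 37 °C; Signal: fixed-cell fluorescence microscopy, eGFP plus Hoechst; Read-out: percent activation from GFP-positive cell fraction; Control set: stimulated and unstimulated wells.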
Active calls of the source: *. Many of the other results were omitted from the sample, so hits are more common in it than they were.

SMILES | INS promoter act
CCOC(=O)Cn1c(N2CCOCC2)nc2c1c(=O)[nH]c(=O)n2C | 0
c1cc2c(cc1CN1CCOCC1)OCO2 | 3
COc1ccc(N(Cc2cc3cc(OC)ccc3[nH]c2=O)C(=O)c2cccnc2)cc1 | 0
CCC(CC)c1nnc(NC(=O)[C@@H](NC(=O)c2cccc(C)c2)C(C)C)s1 | -9
CN(C1CCCC1)C1CCN(C(=S)Nc2cc(F)cc(F)c2)CC1 | -7
COc1ccc(-c2c(C)n([O-])c3c([n+]2=O)CCCC3)cc1OC | 0
Cc1ccc(OCC(=O)Nc2ccc(N3CCCC3)cc2)cc1C | 163*
Cc1cc(=O)nc2c3ccccc3n(C(C)C(=O)Nc3c(F)c(F)c(F)c(F)c3F)n12 (configuration not stated) | 0
CC(C)Oc1ccc(C(=O)NC(=S)N2CCOCC2)cc1 | 0
COc1ccc(CC(=O)Nc2ccc(-c3cn4ccc(C)cc4n3)cc2)cc1 | 7
COc1ccc(Cn2nnnc2CN2CCC(O)(c3ccc(F)cc3)CC2)cc1 | 7
OCCC1CN(Cc2cccc(-c3ccco3)c2)CCN1Cc1ccsc1 (configuration not stated) | 0
O=C(NCc1ccc(OC(F)(F)F)cc1)C1CC(c2ccccc2[N+](=O)[O-])=NO1 (configuration not stated) | -7
Cc1ccc(S(=O)(=O)N2CCCCC2C(=O)O)cc1 (configuration not stated) | 0
Cc1ccccc1C(=O)Nc1ccnc(-c2ccncc2)n1 | 0
Cc1ccc(CNC(=O)C(Cc2ccccc2)NS(=O)(=O)c2cccs2)cc1 (configuration not stated) | 96*
Cc1cc(/C=C2/C(=O)N(C)C(=S)N2C)ccc1N1CCCC1 | 376*
Cc1cc(C)c(S(=O)(=O)NCC2CCC(C(=O)NCCCN3CCOCC3)CC2)c(C)c1 (configuration not stated) | 4
CCCn1c(CN(C)Cc2ccccc2)nc2c1c(=O)n(C)c(=O)n2C | 0
Cc1[nH]c2ccc(F)cc2c1CCN(Cc1ccco1)C(=S)NC(C)(C)C | 347*
C#Cc1ccc(C(=O)Nc2ccc(N3CCC(C)CC3)c(C(N)=O)c2)cc1 | -8
COc1ccc(Cl)cc1NC(=O)c1ccco1 | -6
Cc1ccc(-c2nnc(Sc3nc4ccccc4o3)c3ccccc23)cc1 | 590*
COC(=O)c1nc(N)sc1C(C)C | 0
COc1ccc(Cl)cc1NC(=O)c1cccc(NC(=O)CCC(=O)O)c1 | 0
SMILES | INS promoter act
CCCc1cc(-n2cnc3ccccc32)n2c(nc3ccccc32)c1C#N | 76*
COc1ccc2[nH]c(=O)c(CN(C(=O)c3ccccn3)c3ccccc3)cc2c1 | 200*
COc1ccc(OCC(=O)N2CCN(S(=O)(=O)c3ccccc3[N+](=O)[O-])CC2)cc1 | 135
COc1ccc(-c2nc(C)c(C(C)=O)n2O)cc1[N+](=O)[O-] | 0
Cc1cc(SCC(=O)c2cc3ccccc3o2)nc2ccccc12 | 8
Cc1c(=O)n(OCc2ccccc2)c2ccccc2[n+]1[O-] | 356
Cc1ncoc1C(=O)Nc1nccs1 | 7
CCNc1nc(NCC)n2c(SC(C(=O)Nc3cc(Cl)cc(Cl)c3)c3ccccc3)nnc2n1 (configuration not stated) | -3
CC1CC(C)CN(S(=O)(=O)c2ccc(NC(=O)C3COc4ccccc4O3)cc2)C1 (configuration not stated) | 925*
CCN(CC)c1ccc(/C=C2\C(=O)c3ccc(C(=O)O)cc3C2=O)cc1 | 0
c1ccc(-c2nnc3sc(-c4csc5c4CCCC5)nn23)cc1 | 7
Cc1ncn(C23CC4CC(CC(C4)C2)C3)n1 | 6
Cc1c(C#N)c2ccccc2n1CC(=O)NCC1CCCO1 (configuration not stated) | 7
Cc1ccc(NC(=O)/C=C/c2ccc([N+](=O)[O-])s2)c(C)c1 | 179
Cc1ccc(-c2nc(CSCC(=O)NCc3cccnc3)c(C)o2)cc1 | 7
CCN1CCN(c2nc(Nc3cccc(C)c3)nc(N)c2[N+](=O)[O-])CC1 | 8
CCCc1cc(C(=O)NNC(=S)Nc2cccc(C)c2)cs1 | 4
Cn1c(SCC(=O)Nc2ccc(N3CCOCC3)c(Cl)c2)nnc1-c1ccccc1 | 800*
O=C(Nc1ccccc1O)c1cccc(S(=O)(=O)N2CCOCC2)c1 | 462*
COc1ccc(Cn2c(CCC(=O)Nc3ccc(C)c(C)c3)nc3cccnc32)cc1 | -7
Cn1c(SCC(=O)C(C)(C)C)nnc1-c1ccncc1 | 0
COc1ccc(OC(C)C(=O)Nc2cccc(OC)c2)cc1 (configuration not stated) | -8
O=C(Nc1nnc(-c2ccco2)o1)c1ccc([N+](=O)[O-])s1 | -5
O=C(O)CCC1=C2c3ccccc3CCN2C(=O)CC1 | 450*
